From ChEMBL document CHEMBL2176962, “Repositioning HIV-1 integrase inhibitors for cancer therapeutics: 1,6-naphthyridine-7-carboxamide as a promising scaffold with drug-like properties” (J Med Chem, 2012)
The source made the active and inactive calls. No cut-off for these calls is given here.

Experiments:
MDA-MB-435 [1] = assay: Cytotoxicity against human MDA-MB-435 cells incubated for 72 hrs by MTT assay; format: functional, cell-based; details: MDA-MB-435, 72 h
Method in brief: (§1)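 Cells were kept in DMEM (MDA-MB-435, MCF7, LNCaP) or RPMI (HT29, HCT116) with 10% heat-inactivated FBS and 2 mM L-glutamine, subconfluent and in exponential growth. They were seeded, allowed to adhere overnight, then exposed continuously to compound (10 mM DMSO stock) for 72 h. MTT was added to 0.3 mg/mL final for 3–4 h at 37 °C, formazan was dissolved in DMSO, and absorbance was read at 570 nm. Runs were in triplicate; IC50 came from log concentration versus percent cell kill.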

[2] = molecular target: Receptor tyrosine-protein kinase erbB-2 (Homo sapiens) (UniProt P04626); assay: Inhibition of ErbB2 at 10 uM incubated for 60 mins using poly(Glu,Tyr)4:1 substrate and 10 uM ATP by ELISA
Method in brief: (§2)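 ELISA with Poly(Glu,Tyr)4:1 (20 μg/mL) precoated as substrate and 10 μM ATP, in 50 mM HEPES pH 7.4, 20 mM MgCl2, 0.1 mM MnCl2, 0.2 mM Na3VO4, 1 mM DTT. Compound was tested at 10 μM, in duplicate. Kinase reaction ran 60 min at 37 °C. Phosphotyrosine was detected with PY99 and HRP anti-mouse IgG, developed with o-phenylenediamine/H2O2, stopped with H2SO4 and read at 492 nm. Inhibition = [1 − A492 treated/A492 control] × 100%. References: lapatinib (ErbB2) and PP2 (Src), each at 10 μM.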

[3] = molecular target: T1, Human immunodeficiency virus type 1 integrase (Human immunodeficiency virus 1, UniProt Q7ZJM1); assay: Inhibition of HIV1 integrase strand transfer activity using [32P]-labeled linear oligonucleotide substrate
[4] = Therapeutic index, ratio of CC50 for human C8166 cells to EC50 for HIV1 3B; format: cell-based; details: read-out: Ratio CC50/EC50
Method in brief: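 Therapeutic index was calculated as the C8166 MTT CC50 divided by the HIV-1 IIIB syncytium-reduction EC50.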

HCT-116 [5] = assay: Cytotoxicity against p53 deficient human HCT116 cells incubated for 72 hrs by MTT assay; format: functional, cell-based; details: HCT-116, 72 h; method in brief: as §1
[6] = tested on: Human immunodeficiency virus 1; assay: Antiviral activity against HIV1 3B infected in human C8166 cells assessed as reduction in virus-induced cytopathogenicity measured after 3 days by syncytium reduction assay; format: functional, organism-based; details: Human immunodeficiency virus 1, 3B, C8166, 72 h
Method in brief: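 C8166 cells (4 × 10⁵ mL⁻¹), grown in RPMI-1640 with 10% heat-inactivated FCS and kept in log phase, infected with HIV-1 IIIB at MOI 0.06 in the presence of serial compound dilutions. AZT served as positive control. After 3 days, syncytia were counted by inverted microscope. EC50 was derived from percent inhibition of syncytium number relative to infected control.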

[7] = molecular target: Proto-oncogene tyrosine-protein kinase Src (Homo sapiens) (UniProt P12931); assay: Inhibition of SRC at 10 uM incubated for 60 mins using poly(Glu,Tyr)4:1 substrate and 10 uM ATP by ELISA; method in brief: as §2
HCT-116 [8] = assay: Cytotoxicity against p53 expressing human HCT116 cells incubated for 72 hrs by MTT assay; format: functional, cell-based; details: HCT-116, 72 h; method in brief: as §1
[9] = molecular target: T1, Human immunodeficiency virus type 1 integrase; assay: Inhibition of HIV1 integrase 3'-processing activity using [32P]-labeled linear oligonucleotide substrate
MCF7 = assay: Cytotoxicity against human MCF7 cells incubated for 72 hrs by MTT assay; format: functional, cell-based; details: MCF7, 72 h; method in brief: as §1
[10] = Toxicity against human C8166 cells incubated for 72 hrs by MTT assay; format: cell-based
Method in brief: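 C8166 cells were seeded with serial compound dilutions in triplicate and incubated at 37 °C, 5% CO2 for 72 h. MTT (5 mg/mL in PBS) was added for 4 h, and formazan was dissolved in 50% DMF-20% SDS. Absorbance was read at 595/630 nm. CC50 was taken from the dose-response curve.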

LNCaP = assay: Cytotoxicity against human LNCAP cells incubated for 72 hrs by MTT assay; format: functional, cell-based; method in brief: as §1
SK-BR-3 = assay: Cytotoxicity against human SKBR3 cells incubated for 72 hrs by MTT assay; format: functional, cell-based; details: SK-BR-3, 72 h
[11] = molecular target: Vascular endothelial growth factor receptor 2 (Homo sapiens) (UniProt P35968); details: at 10 µM
HT-29 = assay: Cytotoxicity against human HT-29 cells incubated for 72 hrs by MTT assay; format: functional, cell-based; details: HT-29, 72 h; method in brief: as §1
[12] = molecular target: Fibroblast growth factor receptor 1 (Homo sapiens) (UniProt P11362); assay: Inhibition of FGFR1 at 10 uM in presence of ATP at Km level by kinase profiler method
HEY = assay: Cytotoxicity against human HEY cells incubated for 72 hrs by MTT assay; format: functional, cell-based
[13] = molecular target: T2, Aurora kinase A (Homo sapiens) (UniProt O14965); assay: Inhibition of Aurora A kinase at 10 uM in presence of ATP at Km level by kinase profiler method
T2 sequence (whole entry): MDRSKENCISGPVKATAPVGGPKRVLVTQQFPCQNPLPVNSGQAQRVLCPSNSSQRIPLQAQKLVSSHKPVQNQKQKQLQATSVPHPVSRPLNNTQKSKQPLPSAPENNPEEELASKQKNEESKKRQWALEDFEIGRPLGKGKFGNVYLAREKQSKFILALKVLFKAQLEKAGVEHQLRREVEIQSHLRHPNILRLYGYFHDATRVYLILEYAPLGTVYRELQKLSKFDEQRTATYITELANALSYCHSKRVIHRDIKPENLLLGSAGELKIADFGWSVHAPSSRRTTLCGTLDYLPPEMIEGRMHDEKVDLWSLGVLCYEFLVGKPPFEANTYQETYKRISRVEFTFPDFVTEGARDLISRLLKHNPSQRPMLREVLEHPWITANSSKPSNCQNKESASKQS

[14] = molecular target: Insulin-like growth factor 1 receptor (Homo sapiens) (UniProt P08069); assay: Inhibition of IGF1R at 10 uM in presence of ATP at Km level by kinase profiler method
[15] = molecular target: Tyrosine-protein kinase Lck (Homo sapiens) (UniProt P06239); assay: Inhibition of LCK at 10 uM in presence of ATP at Km level by kinase profiler method
[16] = tested on: Tyrosine-protein kinase ABL1 (Homo sapiens), P00519 [T315I]; assay: Inhibition of Abl T315I mutant at 10 uM in presence of ATP at Km level by kinase profiler method
[17] = molecular target: Angiopoietin-1 receptor (Homo sapiens) (UniProt Q02763); assay: Inhibition of TIE2 at 10 uM in presence of ATP at Km level by kinase profiler method
[18] = molecular target: Hepatocyte growth factor receptor (Homo sapiens) (UniProt P08581); assay: Inhibition of MET at 10 uM in presence of ATP at Km level by kinase profiler method
[19] = molecular target: Vascular endothelial growth factor receptor 2 (Homo sapiens) (UniProt P35968); assay: Inhibition of KDR at 10 uM in presence of ATP at Km level by kinase profiler method
MDA-MB-435 [20] = assay: Inhibition of colony formation in human MDA-MB-435 cells at 10 uM treated continuously for 7 days by crystal violet staining based colony formation assay; format: functional, cell-based
Method in brief: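 MDA-MB-435 cells (500 per well) were adhered overnight and treated with compound at 10 μM, or across a dose range. The methods describe a 24 h treatment, then PBS washing and 7–10 days regrowth; the figure legend describes continuous 7-day treatment. Colonies were fixed and stained with 2% crystal violet containing 1% glutaraldehyde, then imaged.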

T1 sequence (Q7ZJM1 whole entry): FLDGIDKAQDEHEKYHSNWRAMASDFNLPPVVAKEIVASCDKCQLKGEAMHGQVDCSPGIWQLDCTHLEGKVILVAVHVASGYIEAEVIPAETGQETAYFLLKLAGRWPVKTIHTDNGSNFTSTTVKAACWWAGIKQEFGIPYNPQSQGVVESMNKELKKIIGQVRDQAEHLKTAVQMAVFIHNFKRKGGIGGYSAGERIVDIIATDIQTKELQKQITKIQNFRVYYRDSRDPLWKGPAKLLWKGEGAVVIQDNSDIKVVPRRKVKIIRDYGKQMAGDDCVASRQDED
Chain of Insulin-like growth factor 1 receptor (Homo sapiens) (P08069 31-736 limits assumed): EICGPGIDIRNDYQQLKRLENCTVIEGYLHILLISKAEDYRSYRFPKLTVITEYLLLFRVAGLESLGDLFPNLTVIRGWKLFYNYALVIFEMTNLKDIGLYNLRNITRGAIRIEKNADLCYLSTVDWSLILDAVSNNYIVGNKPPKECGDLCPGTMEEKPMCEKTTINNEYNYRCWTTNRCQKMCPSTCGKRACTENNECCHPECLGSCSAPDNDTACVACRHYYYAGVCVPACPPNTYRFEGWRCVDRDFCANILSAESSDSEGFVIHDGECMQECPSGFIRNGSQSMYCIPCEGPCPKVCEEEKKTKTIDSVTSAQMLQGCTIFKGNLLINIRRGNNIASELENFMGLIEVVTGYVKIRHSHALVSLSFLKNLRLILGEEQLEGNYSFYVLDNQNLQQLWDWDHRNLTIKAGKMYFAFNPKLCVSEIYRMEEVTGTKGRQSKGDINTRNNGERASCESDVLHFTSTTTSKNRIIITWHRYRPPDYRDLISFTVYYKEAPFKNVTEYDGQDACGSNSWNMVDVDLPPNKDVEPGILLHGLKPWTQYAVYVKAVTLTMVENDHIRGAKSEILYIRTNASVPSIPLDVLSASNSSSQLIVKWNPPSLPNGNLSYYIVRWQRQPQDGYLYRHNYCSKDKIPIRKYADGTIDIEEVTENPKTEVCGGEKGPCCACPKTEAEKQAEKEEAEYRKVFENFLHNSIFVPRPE
Chain of Insulin-like growth factor 1 receptor (Homo sapiens) (P08069 741-1367 limits assumed): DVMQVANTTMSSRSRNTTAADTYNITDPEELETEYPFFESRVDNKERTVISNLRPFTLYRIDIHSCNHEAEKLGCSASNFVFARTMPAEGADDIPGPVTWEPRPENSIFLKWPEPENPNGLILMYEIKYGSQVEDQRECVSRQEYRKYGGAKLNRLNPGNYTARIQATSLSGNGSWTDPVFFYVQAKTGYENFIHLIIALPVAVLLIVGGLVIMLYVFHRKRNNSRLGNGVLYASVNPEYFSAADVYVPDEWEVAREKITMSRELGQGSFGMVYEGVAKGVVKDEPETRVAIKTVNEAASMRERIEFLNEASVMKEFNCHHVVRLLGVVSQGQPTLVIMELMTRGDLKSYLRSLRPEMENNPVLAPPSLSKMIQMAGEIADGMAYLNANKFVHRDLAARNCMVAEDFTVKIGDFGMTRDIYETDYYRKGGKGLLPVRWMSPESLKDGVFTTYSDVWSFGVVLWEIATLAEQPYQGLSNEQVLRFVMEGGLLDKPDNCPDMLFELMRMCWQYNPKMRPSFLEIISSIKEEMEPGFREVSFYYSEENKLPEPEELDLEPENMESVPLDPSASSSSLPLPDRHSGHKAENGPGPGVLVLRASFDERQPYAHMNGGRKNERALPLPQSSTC
Chain of Proto-oncogene tyrosine-protein kinase Src (Homo sapiens) (P12931 2-536 limits assumed): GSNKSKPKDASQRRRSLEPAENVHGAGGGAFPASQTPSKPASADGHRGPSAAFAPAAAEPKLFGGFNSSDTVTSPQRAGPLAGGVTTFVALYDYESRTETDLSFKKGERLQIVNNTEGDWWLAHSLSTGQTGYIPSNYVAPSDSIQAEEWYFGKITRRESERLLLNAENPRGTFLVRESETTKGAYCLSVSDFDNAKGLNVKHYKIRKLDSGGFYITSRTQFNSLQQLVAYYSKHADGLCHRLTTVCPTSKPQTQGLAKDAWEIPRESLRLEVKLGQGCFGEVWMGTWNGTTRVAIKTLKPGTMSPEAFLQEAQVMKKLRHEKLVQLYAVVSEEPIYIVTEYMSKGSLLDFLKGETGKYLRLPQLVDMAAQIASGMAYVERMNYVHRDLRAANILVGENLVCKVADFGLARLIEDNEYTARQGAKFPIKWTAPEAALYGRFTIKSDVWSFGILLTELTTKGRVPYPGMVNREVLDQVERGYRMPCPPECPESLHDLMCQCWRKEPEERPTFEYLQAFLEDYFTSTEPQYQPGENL
Chain of Receptor tyrosine-protein kinase erbB-2 (Homo sapiens) (P04626 whole entry): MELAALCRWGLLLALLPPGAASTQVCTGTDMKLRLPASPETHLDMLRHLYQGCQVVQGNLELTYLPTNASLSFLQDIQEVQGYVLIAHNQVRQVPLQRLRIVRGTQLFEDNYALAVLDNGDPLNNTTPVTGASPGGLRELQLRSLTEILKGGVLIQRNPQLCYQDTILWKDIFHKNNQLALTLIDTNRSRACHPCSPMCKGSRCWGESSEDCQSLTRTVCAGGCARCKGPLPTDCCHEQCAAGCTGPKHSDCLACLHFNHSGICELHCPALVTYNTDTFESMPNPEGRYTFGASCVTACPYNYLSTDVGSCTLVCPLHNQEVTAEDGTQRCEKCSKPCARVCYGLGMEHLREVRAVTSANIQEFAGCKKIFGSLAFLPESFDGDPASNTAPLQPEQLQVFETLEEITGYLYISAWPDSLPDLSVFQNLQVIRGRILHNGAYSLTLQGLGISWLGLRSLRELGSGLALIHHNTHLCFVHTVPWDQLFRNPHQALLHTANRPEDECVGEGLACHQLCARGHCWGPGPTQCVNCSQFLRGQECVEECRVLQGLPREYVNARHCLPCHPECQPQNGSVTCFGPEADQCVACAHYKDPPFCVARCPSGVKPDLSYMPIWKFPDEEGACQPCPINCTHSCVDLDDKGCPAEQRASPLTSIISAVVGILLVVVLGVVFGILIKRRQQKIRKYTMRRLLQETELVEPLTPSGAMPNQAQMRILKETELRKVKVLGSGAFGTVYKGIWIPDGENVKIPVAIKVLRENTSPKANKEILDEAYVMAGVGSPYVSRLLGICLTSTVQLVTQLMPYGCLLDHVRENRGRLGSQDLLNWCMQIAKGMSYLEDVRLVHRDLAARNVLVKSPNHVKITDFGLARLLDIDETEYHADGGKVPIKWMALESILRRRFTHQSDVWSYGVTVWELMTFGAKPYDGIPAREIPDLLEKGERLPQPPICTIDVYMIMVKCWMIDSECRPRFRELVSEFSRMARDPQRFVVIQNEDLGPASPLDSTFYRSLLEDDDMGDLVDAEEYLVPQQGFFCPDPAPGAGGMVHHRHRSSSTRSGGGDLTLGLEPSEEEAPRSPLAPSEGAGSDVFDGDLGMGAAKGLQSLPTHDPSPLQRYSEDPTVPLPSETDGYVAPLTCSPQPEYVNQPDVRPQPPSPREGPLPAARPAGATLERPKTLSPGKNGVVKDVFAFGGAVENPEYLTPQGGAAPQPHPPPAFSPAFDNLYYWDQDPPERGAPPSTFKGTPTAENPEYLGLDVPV
Chain of Fibroblast growth factor receptor 1 (Homo sapiens) (P11362 22-822 limits assumed): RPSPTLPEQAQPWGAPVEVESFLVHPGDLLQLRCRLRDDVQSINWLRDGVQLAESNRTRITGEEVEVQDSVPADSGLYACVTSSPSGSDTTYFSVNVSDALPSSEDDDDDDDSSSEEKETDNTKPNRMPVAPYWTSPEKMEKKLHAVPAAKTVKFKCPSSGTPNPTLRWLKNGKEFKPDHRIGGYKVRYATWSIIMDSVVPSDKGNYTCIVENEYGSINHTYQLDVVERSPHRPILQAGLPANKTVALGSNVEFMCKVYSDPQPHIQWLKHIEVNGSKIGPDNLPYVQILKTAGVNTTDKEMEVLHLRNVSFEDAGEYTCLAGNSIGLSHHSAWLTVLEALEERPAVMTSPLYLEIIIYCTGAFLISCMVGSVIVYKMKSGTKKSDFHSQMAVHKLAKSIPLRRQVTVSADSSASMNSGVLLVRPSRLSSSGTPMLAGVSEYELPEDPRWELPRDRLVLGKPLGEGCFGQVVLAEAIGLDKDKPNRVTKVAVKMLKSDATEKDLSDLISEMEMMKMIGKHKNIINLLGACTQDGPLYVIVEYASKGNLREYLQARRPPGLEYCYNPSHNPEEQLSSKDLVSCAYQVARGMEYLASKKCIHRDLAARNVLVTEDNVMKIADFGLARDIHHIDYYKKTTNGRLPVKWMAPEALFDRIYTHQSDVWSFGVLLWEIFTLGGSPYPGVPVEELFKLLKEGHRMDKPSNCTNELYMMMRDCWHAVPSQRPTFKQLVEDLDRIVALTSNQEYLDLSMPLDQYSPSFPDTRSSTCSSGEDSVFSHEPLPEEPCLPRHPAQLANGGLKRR
Chain of Tyrosine-protein kinase Lck (Homo sapiens) (P06239 2-509 limits assumed): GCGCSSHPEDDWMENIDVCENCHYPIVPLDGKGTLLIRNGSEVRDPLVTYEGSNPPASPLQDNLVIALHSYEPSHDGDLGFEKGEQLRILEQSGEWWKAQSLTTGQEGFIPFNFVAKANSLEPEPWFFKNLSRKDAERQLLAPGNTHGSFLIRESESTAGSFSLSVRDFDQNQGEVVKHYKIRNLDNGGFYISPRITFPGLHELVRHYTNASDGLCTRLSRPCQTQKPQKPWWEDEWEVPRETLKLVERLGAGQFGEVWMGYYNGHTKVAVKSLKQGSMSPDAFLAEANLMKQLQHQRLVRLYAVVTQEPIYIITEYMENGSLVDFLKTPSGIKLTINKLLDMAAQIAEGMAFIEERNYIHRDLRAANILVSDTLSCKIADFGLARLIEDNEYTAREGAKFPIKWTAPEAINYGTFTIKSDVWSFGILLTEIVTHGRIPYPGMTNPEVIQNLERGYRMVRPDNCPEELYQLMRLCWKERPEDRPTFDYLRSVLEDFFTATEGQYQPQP

Row | Compound | IC50 (MDA-MB-435 [1]) [µM] | inhibition [2] [%] | IC50 [3] [µM] | selectivity ratio [4] | IC50 (HCT-116 [5]) [µM] | EC50 [6] [µM] | inhibition [7] [%] | IC50 (HCT-116 [8]) [µM] | IC50 [9] [µM] | IC50 (MCF7) [µM] | CC50 at 72 h [10] [µM] | IC50 (LNCaP) [µM] | IC50 (SK-BR-3) [µM] | inhibition [11] [%] | IC50 (HT-29) [µM] | also measured
1 | O=CNCCCCCCNc1nc(C(=O)NCc2ccc(F)cc2)c(O)c2ncccc12 | 16 | 11 | 0.2 | 7370 | 6 | 0.027 | 23 | 4 | 6 | 19 | 199 |  |  |  |  | 
2 | NCCCNc1c(C(=O)NCc2ccc(F)cc2)ncc2cccnc12 | 16 |  |  |  | > 10 |  | 15 | > 10 |  | > 10 |  | > 10 | > 10 | 10 | > 10 | 
3 | N[C@H]1CC[C@H](Nc2c(C(=O)NCc3ccc(Cl)cc3Cl)nc(Br)c3cccnc23)CC1 | 5.8 | 13 |  |  |  |  | 90 | 6 |  |  |  |  | 6 | 41 |  | inhibition [12]: Active; IC50 (HEY): 5 µM; inhibition [13]: Active; inhibition [14]: Active; inhibition [15]: Active; inhibition [16]: Active
4 | O=C(NCc1ccc(F)cc1)c1nc(N2CCCCS2(=O)=O)c2cccnc2c1O | 6 | 8 | 0.3 | 26400 | 2 | 0.005 | 13 | 2 | 11 | 2 | 132 |  |  |  |  | 
5 | O=C(NCc1ccc(F)cc1)c1nc(Br)c2cccnc2c1O | 15 |  | 0.5 | 7.2 | > 20 | 11.1 |  | > 20 | 14 |  | 80 |  |  |  |  | 
6 | CS(=O)(=O)NCCCN(c1nc(C(=O)NCc2ccc(F)cc2)c(O)c2ncccc12)S(C)(=O)=O | > 20 |  | 0.7 | 21300 | 7 | 0.003 |  | 15 | 34 | > 20 | 64 |  |  |  |  | 
7 | CN(C)CCCNc1c(C(=O)NCc2ccc(F)cc2)nc(Br)c2cccnc12 | 7 |  |  |  | > 10 |  | 17 | > 10 |  | 7 |  | 8 | 1 | 0 | 6 | 
8 | COc1ccc(CNC(=O)c2nc(Br)c3cccnc3c2N[C@H]2CC[C@H](N)CC2)cc1 | 5 | 0 |  |  |  |  | 76 | 3 |  |  |  |  | 5 | 2 |  | inhibition [12]: Active; inhibition [17]: Active; IC50 (HEY): 4 µM; inhibition [14]: Active; inhibition [18]: Active; inhibition [19]: Active
9 | N[C@H]1CC[C@H](Nc2c(C(=O)NCc3ccc(Cl)cc3)nc(Br)c3cccnc23)CC1 | 1 | 0 |  |  |  |  | 70 | 4 |  |  |  |  | 2 | 34 |  | inhibition [12]: Active; IC50 (HEY): 1 µM; inhibition [13]: Active; inhibition [14]: Active; inhibition [15]: Active; inhibition [16]: Active
10 | O=C(NCc1ccc(F)cc1)c1nc(Br)c2cccnc2c1NCCO | > 20 |  | 69 | 4.8 | > 20 | 48.9 |  | > 20 | > 100 |  | 232 |  |  |  |  | 
11 | O=C(NCc1ccc(F)cc1)c1nc(Br)c2cccnc2c1NC1CCNCC1 | 7 | 1 |  |  | 6 |  | 9 | 9.2 |  | 3 |  | 6 | 1 | 0 | 4 | inhibition (MDA-MB-435 [20]): Active
12 | O=C(NCc1ccc(F)cc1)c1nc(NCCc2c[nH]c3ccccc23)c2cccnc2c1O | 13 |  | 1 | 114 |  | 0.368 |  |  | 14 | 12 | 42 |  |  |  |  | 
13 | CS(=O)(=O)Oc1c(C(=O)NCc2ccc(F)cc2)nc(Br)c2cccnc12 | > 20 |  | 13 | 4 | > 20 | 11.8 |  | > 20 | > 111 |  | 48 |  |  |  |  | 
14 | Nc1ccc(Nc2c(C(=O)NCc3ccc(F)cc3)nc(Br)c3cccnc23)cc1 | 7 | 1 |  |  | 7 |  | 7 | 10 |  | 4 |  | 7 | 4 | 8 | > 10 | 
15 | CS(=O)(=O)NCCCCCCN(c1nc(C(=O)NCc2ccc(F)cc2)c(O)c2ncccc12)S(C)(=O)=O | 20 |  | 0.7 | 18500 | 4 | 0.002 |  | 3 | 11 | 7 | 37 |  |  |  |  | 
16 | O=C(NCc1ccc(F)cc1)c1nc(Br)c2cccnc2c1N1CCNCC1 | 8 |  |  |  | > 10 |  | 29 | > 10 |  | 7 |  | 4.5 | 6 | 4 | 10 | 
17 | NCCCCCCNc1c(C(=O)NCc2ccc(F)cc2)nc(Br)c2cccnc12 | 6 |  |  |  | > 10 |  | 18 | 7 |  | 2 |  | 8 | 3 | 0 | 5 | inhibition (MDA-MB-435 [20]): Active
